OXTR potentiator = potentiators of human oxytocin receptor | AID 2445 | P30559 | activation, % at 3 µM | hit rate 0.061% among 320,000 | CHO-OTR cells, Fluo-8 calcium fluorescence, potentiator mode; 0% = oxytocin EC15, 100% = EC100;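 active = activation above that plate's cutoff, the mean activation of tested compounds plus 3 SD, cut at about 6.6% in these data, passing the limit was not always enough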;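 also: 100% uses oxytocin at 75 nM as the full agonist control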
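Assay system: CHO cell line stably expressing human OTR. Reagent: EC15 oxytocin agonist. Dosing: single dose, 3.0 µM nominal final compound concentration. Timing: compound 6 min at room temperature before oxytocin, 100 s read. Signal: kinetic Fluo-8 calcium fluorescence. Controls: oxytocin EC15 low and EC100 high.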
TAAR1 agonist = human TAAR1 agonism. CHO RD-HGA16 TAAR1, Fluo-8 calcium fluorescence; vehicle wells 0%, saturating PEA agonist 100%. activation, % at 3 µM. hit rate 0.99% among 360,000;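 active = activation above the mean activation of all test compounds in the run plus 3 SD, cut at about 38% in these data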
Target sequence (Q96RJ0 whole entry, looked up): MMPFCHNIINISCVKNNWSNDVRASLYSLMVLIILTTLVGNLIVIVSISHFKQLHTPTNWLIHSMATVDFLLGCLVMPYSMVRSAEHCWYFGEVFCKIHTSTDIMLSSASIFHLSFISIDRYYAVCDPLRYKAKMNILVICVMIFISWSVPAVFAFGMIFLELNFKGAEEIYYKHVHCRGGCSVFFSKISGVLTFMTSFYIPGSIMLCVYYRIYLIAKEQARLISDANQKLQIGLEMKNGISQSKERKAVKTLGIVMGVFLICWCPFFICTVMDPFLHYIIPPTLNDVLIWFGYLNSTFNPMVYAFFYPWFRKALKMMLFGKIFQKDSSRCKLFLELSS
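Repeats: no replicates (n 1) | Material: CHO-derived RD-HGA16 cells with stable Gα16 and human TAAR1 | Technique: Kinetic Fluo-8 calcium fluorescence | Schedule: 17-24 h seeding, 75 min 37 °C dye, 30 min RT | Evaluation: % activation from peak over basal fluorescence ratio, DMSO-to-PEA scaled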
OXTR ag = human OXTR agonism | hit rate 0.32% among 320,000 | CHO-OTR cells, Fluo-8 calcium fluorescence; normalized: DMSO 0%, oxytocin 100% | activation, % at 3 µM | P30559;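 active = activation above the mean of all tested compounds plus 3 SD, cutoff set per screening run, cut at about 20% in these data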;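 also: peak over basal fluorescence ratio from a 100 s FLIPR kinetic read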
V1R ag counter = activates human V1a receptor in oxytocin agonist counter-screen. CHO-V1R cells, Fluo-8 calcium fluorescence, agonist mode; 0% DMSO, 100% 3 nM vasopressin. activation, % at 3 µM. AID 2797. hit rate 0.25% among 320,000. P37288;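 active = activation above the mean activation of all tested compounds plus 3 SD, per screening run, cut at about 20% in these data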;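 also: signal is peak over basal fluorescence ratio across a 100 second FLIPR read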
Target sequence (P37288 whole entry, looked up): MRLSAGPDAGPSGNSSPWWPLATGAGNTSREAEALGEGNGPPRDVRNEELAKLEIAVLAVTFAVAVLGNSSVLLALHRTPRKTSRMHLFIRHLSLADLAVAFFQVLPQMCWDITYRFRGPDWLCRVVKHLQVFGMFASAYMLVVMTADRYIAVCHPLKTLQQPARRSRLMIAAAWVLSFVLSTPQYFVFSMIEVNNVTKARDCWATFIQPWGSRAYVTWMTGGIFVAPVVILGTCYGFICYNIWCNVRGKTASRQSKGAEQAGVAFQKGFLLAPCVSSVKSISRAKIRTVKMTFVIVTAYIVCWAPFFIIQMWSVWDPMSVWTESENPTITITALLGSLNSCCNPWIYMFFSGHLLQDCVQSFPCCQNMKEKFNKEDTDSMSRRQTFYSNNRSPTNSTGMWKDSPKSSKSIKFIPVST
TAAR1 antag = antagonists of human TAAR1; Q96RJ0; CHO RD-HGA16 TAAR1, Fluo-8 calcium fluorescence, antagonist; inhibition, % at 3 µM; hit rate 1.5% among 360,000;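 active = inhibition above a per-plate cutoff, the mean inhibition of test compounds on that plate plus 3 SD, cut at about 49% in these data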;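 also: 0% = DMSO plus EC80 beta-PEA response and 100% = DMSO alone without agonist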
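System: CHO RD-HGA16 cells bearing hTAAR1. Reagent: EC80 β-phenethylamine stimulus. Schedule: seeding 17-24 h prior, 75-min 37 °C, 30-min RT dye loading. Signal: Fluo-8 intracellular calcium dye fluorescence, real-time kinetic reads. Read-out: % inhibition from peak post-agonist over basal fluorescence ratio. Benchmarks: vehicle wells and EC80 agonist wells. Replicates: n of 1.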
TAAR1 ag confirm = human TAAR1 agonism, confirmed; activation, % at 3 µM; shares compounds with TAAR1 agonist; AID 651783; hit rate 82% among 2,400; CHO RD-HGA16 TAAR1, Fluo-8 calcium fluorescence; scaled: DMSO 0%, maximal phenethylamine 100%;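 active = activation above a cutoff set at the run's mean compound activation plus 3 SD, cut at about 39% in these data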
Ga16 ag counter = nonselective agonism, TAAR1 counter-screen; shares compounds with TAAR1 agonist; CHO-Ga16 parental, Fluo-8 calcium fluorescence; normalized to maximal ATP response, DMSO zero; activation, % at 3 µM; hit rate 50% among 2,400; AID 651787;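 active = activation above the run cutoff, the mean activation over all tested wells plus 3 SD, cut at about 12% in these data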;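 also: 0% = DMSO wells and 100% = maximal ATP response on the peak over basal ratio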
TAAR1 desens = TAAR1 response desensitization, agonist counter-screen; shares compounds with TAAR1 agonist; CHO RD-HGA16 hTAAR1, Fluo-8 calcium, beta-PEA response inhibition; inhibition, % at 3 µM; hit rate 46% among 2,400; AID 651951;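 active = inhibition above the run cutoff, the mean inhibition of all test compounds plus 3 SD, cut at about 49% in these data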;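 also: beta-PEA stimulus applied at its EC80; loss of beta-PEA calcium signal after compound pretreatment read as receptor desensitization; 0% = DMSO with beta-PEA at EC80 and 100% = DMSO alone without agonist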
Ga16 nonsel ant = nonselective Ga16 antagonism, counter-screen. AID 651952. CHO-Ga16 ATP-induced calcium, Fluo-8 fluorescence. hit rate 39% among 2,400. inhibition, % at 3 µM. shares compounds with TAAR1 agonist;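 active = inhibition above the plate's mean compound inhibition plus 3 SD, computed per plate, cut at about 22% in these data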;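 also: 0% = EC80 ATP with DMSO and 100% = DMSO wells without ATP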
* hit, by the source's call; / = no result shown. This is a sample that favours compounds with a hit; in the whole collection about 2.3% have one here.

SMILES | OXTR potentiator | TAAR1 agonist | OXTR ag | V1R ag counter | TAAR1 antag | TAAR1 ag confirm | Ga16 ag counter | TAAR1 desens | Ga16 nonsel ant
O=C(COc1cccnc1[N+](=O)[O-])N1CCc2ccccc2C1 | -3 | 8 | 1 | 0 | 0 | / | / | / | /
O=C(N/N=C/c1cccc(O)c1)N/N=C/c1cccc(O)c1 | -3 | 46* | 0 | 0 | 16 | 81* | 1 | 38 | 11
Cc1ccc([N+](=O)[O-])cc1NC(=O)Nc1onc(C)c1C | -10 | 1 | 0 | 0 | 7 | / | / | / | /
CCCOc1ccc(C(=O)NNC(=S)NC(=O)c2ccccc2)cc1 | -27 | 161* | 101* | 115* | 106* | 147* | 117* | 106* | 95*
COc1ccc(Cc2nnc(NC(=O)c3ccc(OC)c(OC)c3)s2)cc1OC | -11 | 1 | 10 | 3 | -13 | / | / | / | /
Cc1cc(NC(=O)CN2C(=O)NC(C)(c3ccc(OC(F)F)cc3)C2=O)no1 (stereo unspecified) | -24 | 83* | 14 | 14 | 40 | -4 | -2 | -8 | -1
O=c1cc(Nc2ccc3c(c2)OCO3)[nH]c(=O)n1-c1ccc(Br)cc1 | -3 | 48* | 1 | 0 | -7 | 76* | 6 | 25 | 7
COc1cccc(Nc2nc(C(N)COCc3ccccc3)cs2)n1 (stereo unspecified) | / | 59* | / | / | 33 | 80* | 11 | 56* | 15
CC1C(c2ccccc2)OCCN1C(=S)Nc1ccc(S(=O)(=O)N2CCCCC2)cc1 (stereo unspecified) | / | 55* | / | / | 10 | 56* | 7 | 34 | 32*
COc1ccc(OC)c(N2C(=O)CC(NNC(=O)c3ccc4c(c3)OCO4)C2=O)c1 (stereo unspecified) | -2 | 1 | -1 | 0 | -6 | / | / | / | /
Cc1ccccc1Oc1ccc(Oc2ccccc2C)nn1 | -6 | 60* | -1 | -1 | 28 | -2 | 0 | -10 | -2
CCCCc1c(Cc2ccccc2)ncn1CCc1ccccc1OC | / | 49* | / | / | 55* | 68* | 7 | 60* | 56*
Clc1ccc(Cn2ncc3c(N4CCCCC4)ncnc32)cc1 | -17 | 48* | 8 | 7 | 52* | 45* | 24* | 38 | 24*
CCCOc1ccc(CCc2n[nH]c(=S)n2-c2ccccc2)cc1 | -10 | 2 | 1 | 2 | -5 | / | / | / | /
COc1ccccc1/C=N/NC(=O)c1cccc(NC(=O)c2ccccc2C)c1 | -5 | 10 | 3 | 8 | 44 | / | / | / | /
O=C(CCS(=O)(=O)c1ccc2c(c1)NC(=O)CO2)NCCc1ccccc1 | -3 | 66* | 0 | 0 | 27 | 62* | -1 | 5 | -1
O=[N+]([O-])CC(=Nc1ccc(F)cc1)N/N=C\c1oc(O)c2ccccc12 | -6 | / | 2 | 1 | / | / | / | / | /
COc1cccc(-c2ccc(NC(=O)C3CCCN(Cc4cnc(N(C)C)s4)C3)cc2)c1 (stereo unspecified) | -4 | 63* | 11 | 6 | 28 | 64* | 33* | 30 | 18
COC(=O)[C@]12CCCCC=C1N(CCc1ccc(OC)c(OC)c1)C(=O)[C@H](CC(=O)N1CCCC1)C2 | / | 9 | / | / | 34 | / | / | / | /
COc1cccc(CNC(=O)[C@@H]2CCCN2C(=O)[C@H]2CCCCN2C(=O)c2cccc(Cl)c2)c1 | / | 1 | / | / | 1 | / | / | / | /
O=C(COC(=O)/C=C/c1cccs1)Nc1ccc(Cl)cc1F | 2 | 59* | -2 | -1 | 74* | 30 | 3 | 21 | 9
CCOC(=O)C1(Cc2ccccc2C)CCCN(C(=O)c2ccccn2)C1 (stereo unspecified) | -10 | 16 | -1 | -1 | -21 | / | / | / | /
O=C(NCCc1cccs1)C1CC(c2ccccc2[N+](=O)[O-])=NO1 (stereo unspecified) | -10 | 46* | 0 | 0 | 12 | 57* | 3 | 32 | 15
FC(F)(F)c1cc(CCN2CCNC[C@@H]2c2ccccc2)cc(C(F)(F)F)c1 | -3 | 45* | 7 | 5 | 27 | 34 | 7 | 5 | 13
Cn1c(=O)[nH]c(=O)c2c1nc(NN)n2CCOc1ccccc1 | -19 | 12 | -1 | 0 | -23 | / | / | / | /
SMILES | OXTR potentiator | TAAR1 agonist | OXTR ag | V1R ag counter | TAAR1 antag | TAAR1 ag confirm | Ga16 ag counter | TAAR1 desens | Ga16 nonsel ant
CN1CCN(c2ccc(NC(=O)c3ccc([N+](=O)[O-])o3)cc2Cl)CC1 | 0 | 45* | 2 | 0 | 4 | 55* | 1 | 28 | 12
Clc1ccc(Cn2ncc3c(NCc4ccccc4)ncnc32)cc1 | -19 | 53* | 3 | 5 | 6 | 51* | 38* | 49 | 30*
Cc1ccc(S(=O)(=O)n2nc(OC(=O)c3ccco3)cc2N)cc1 | -12 | 31 | 1 | 1 | -15 | / | / | / | /
CCCCCNC(=O)C(c1ccccc1)n1c(=O)c(-c2cc3ccccc3[nH]2)nc2ccccc21 (stereo unspecified) | / | 1 | / | / | -7 | / | / | / | /
CCc1nc2ccccc2n1CC(=O)OCC(=O)N(CC(C)C)c1c(N)n(Cc2ccccc2)c(=O)[nH]c1=O | -5 | 3 | 0 | 0 | -21 | / | / | / | /
OCC1(Cc2ccccc2)CCCN(Cc2c[nH]c3ccccc23)C1 (stereo unspecified) | -4 | 6 | 4 | 2 | 8 | / | / | / | /
O=C1CCN(Cc2ccc([N+](=O)[O-])cc2)CCN1[C@H](CO)c1ccccc1 | -5 | 8 | 3 | 1 | -18 | / | / | / | /
Cn1cccc1/C=C(\C#N)C(N)=S | 0 | 17 | 0 | 1 | -10 | / | / | / | /
CC(=O)c1ccc(NC(=S)NC(NC(=O)c2ccco2)C(Cl)(Cl)Cl)cc1 (stereo unspecified) | -24 | 96* | 61* | 38* | 43 | 106* | 29* | 80* | 21
C=C1C(=O)CC2=C1[C@](Cc1ccc(F)cc1)(C(=O)OC)N(C(=O)c1ccccc1)C2 | / | 1 | / | / | -2 | / | / | / | /
O=C(Nc1cccnc1)Nc1cccc(F)c1 | -7 | 52* | 6 | 6 | 31 | 78* | 11 | 54* | 12
CN(C)CCOc1ccc(C(C)(C)c2ccccc2)cc1 | 0 | 8 | 2 | 0 | -15 | / | / | / | /
O=C(N[C@@H](Cc1cccnc1)C(=O)N1CCC[C@H]1C(=O)NCCc1ccccc1Cl)C1CCCC1 | / | 80* | / | / | 73* | 80* | -1 | 86* | 2
CC1Nc2ncnc(N3CCOCC3)c2N(Cc2ccccc2)C1=O (stereo unspecified) | 0 | 8 | 1 | 2 | 17 | / | / | / | /

From PubChem
